Where a chain is given by its changes, count along the chain named.
What was measured:
Test in all cases: isothermal titration calorimetry
Details in all cases: PBS, 298 K, 30 μM protein; GFP fusion
[1] = target: T1, GFP-RBP(L19A); ribose binding protein (RBP) (Escherichia coli, UniProt P02925, L44A)
T1 sequence (P02925 26-296 L44A): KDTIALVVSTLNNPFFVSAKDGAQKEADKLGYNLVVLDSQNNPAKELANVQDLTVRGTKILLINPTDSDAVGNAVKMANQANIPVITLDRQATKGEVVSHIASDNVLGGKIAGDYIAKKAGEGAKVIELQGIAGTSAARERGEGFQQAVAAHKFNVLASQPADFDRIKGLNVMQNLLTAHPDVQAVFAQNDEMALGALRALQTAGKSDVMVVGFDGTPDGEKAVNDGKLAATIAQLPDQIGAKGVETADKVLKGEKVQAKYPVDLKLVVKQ
Procedure, shortened: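 GFP-RBP(L19A) expressed in E. coli BL21(DE3) and Ni-affinity purified with on-column 8 M urea unfolding and refolding to strip endogenous ribose, then size-exclusion in PBS. ITC at 298 K: cell held 30 μM protein in PBS against a deionized water reference; ribose at 10x protein concentration in PBS. Kd came from nonlinear regression fits of the binding isotherms.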

[2] = target: T2, GFP-RBP(L19A); ribose binding protein (RBP) (Escherichia coli, UniProt P02925, L44A/Q260A)
T2 sequence (P02925 26-296 L44A/Q260A): T1 sequence (P02925 26-296 L44A) with Q235A

[3] = target: T3, GFP-RBP(L19A); ribose binding protein (RBP) (Escherichia coli, UniProt P02925, L44A/T160A/Q260A)
T3 sequence (P02925 26-296 L44A/T160A/Q260A): T1 sequence (P02925 26-296 L44A) with T135A, Q235A

## OC1OC[C@@H](O)[C@@H](O)[C@H]1O (stereo partly drawn) [ribose]
[1]
  Kd: 0.3 ± 0.1 µM
[2]
  Kd: 10 µM
[3]
  Kd: 130 µM
